Source: ChEMBL document CHEMBL1166010, “(E)-2-styrylchromones as potential anti-norovirus agents” (Bioorg Med Chem, 2010)

How the values were obtained:
[1] = Antiviral activity against MNV1 CW1 infected in mouse RAW264.7 cells assessed as inhibition of viral plaque formation after 24 hrs by neutral red staining; type: functional, cell-based, Murine norovirus 1; conditions: for IC50: Murine norovirus 1, CW1, RAW264.7, 24 h
How it was run: (§1)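 Confluent RAW 264.7 cells (plated at 5.0 × 10^5 cells/mL, 24 h, then maintenance medium with 2% FBS) infected 1 h at 37 °C with MNV-1.CW1 at 20-80 PFU/well, with compound present during infection and in first agarose overlay for 24 h. Second overlay with neutral red, further 24 h, plaques counted. Top concentration 50 µM (10 µM for some).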

[2] = Cytotoxicity against mouse RAW264.7 cells assessed as maximum non-toxic dose after 48 hrs by MTT assay; type: cell-based
How it was run: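 RAW 264.7 cells exposed 48 h to serial dilutions (top 150 µM, 100 µM for one compound) in duplicate, control 0.25% DMSO. MTT 0.5 mg/mL added for 4 h, formazan dissolved in DMSO, absorbance 550 nm. […] 3–4 independent experiments.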

[3] = Cytotoxicity against mouse RAW264.7 cells after 48 hrs by MTT assay; type: cell-based
[4] = Antiviral activity against MNV1 CW1 infected in mouse RAW264.7 cells assessed as inhibition of viral plaque formation at 50 uM after 24 hrs by neutral red staining; type: functional, Murine norovirus 1; conditions: Norwalk virus, CW1, RAW264.7, 24 h; how it was run: as §1
[5] = Cytotoxicity against mouse RAW264.7 cells assessed as cell viability at 2.34 uM after 48 hrs by MTT assay; type: cell-based; conditions: read-out: Activity
rhinovirus B14 = experiment: Antiviral activity against HRV-14 infected in human HeLa cells assessed as inhibition of viral plaque formation; type: functional, organism-based; conditions: Rhinovirus B
rhinovirus A1B = experiment: Antiviral activity against HRV-1B infected in human HeLa cells assessed as inhibition of viral plaque formation; type: functional, organism-based, Human rhinovirus 1B; conditions: Rhinovirus A
[6] = Selectivity index, ratio of CC50 for mouse RAW264.7 cells to IC50 for MNV1 CW1 infected in mouse RAW264.7 cells; type: functional
[7] = (§2) Antiviral activity against MNV1 CW1 infected in mouse RAW264.7 cells assessed as inhibition of viral plaque formation treated for 1 hr during viral infection by neutral red staining; type: functional, cell-based, Murine norovirus 1; conditions: Norwalk virus, CW1, RAW264.7, 1 h
How it was run: (§3)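 Time-of-addition variant: RAW 264.7 cells exposed to serial compound concentrations only during the 1 h MNV-1.CW1 infection at 37 °C, then compound-free agarose overlays (neutral red second overlay, 24 h + 24 h) and plaque count. IC50 vs DMSO control; three independent experiments in duplicate.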

RAW264.7 [8] = experiment: as §2; type: functional, cell-based; conditions: Murine norovirus 1; how it was run: as §3
RAW264.7 [9] = experiment: Cytotoxicity against mouse RAW264.7 cells at 100 uM after 48 hrs by MTT assay; type: cell-based; conditions: raw264.7, 48 h
[10] = Antiviral activity against MNV1 CW1 infected in mouse RAW264.7 cells assessed as inhibition of viral plaque formation treated for 1 hr during viral infection followed by 48 hrs compound addition post infection by neutral red staining; type: functional, cell-based, Murine norovirus 1; conditions: Norwalk virus, CW1, RAW264.7; how it was run: as §1
[11] = (§4) Antiviral activity against MNV1 CW1 infected in mouse RAW264.7 cells assessed as inhibition of viral plaque formation treated for 48 hrs after viral infection by neutral red staining; type: functional, cell-based, Murine norovirus 1; conditions: Norwalk virus, CW1, RAW264.7, 48 h
How it was run: (§5)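 Compound added only in the agarose overlays for 48 h after 1 h MNV-1.CW1 infection of confluent RAW 264.7 cells; neutral red second overlay at 24 h, plaques counted after further 24 h. IC50 relative to DMSO-treated infected control; run alongside standard conditions.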

RAW264.7 [12] = experiment: as §4; type: functional, cell-based; conditions: Murine norovirus 1; how it was run: as §5
[13] = Antiviral activity against MNV1 CW1 infected in mouse RAW264.7 cells assessed as inhibition of viral plaque formation at 10 uM after 24 hrs by neutral red staining; type: functional, Murine norovirus 1; conditions: Norwalk virus, CW1, RAW264.7, 24 h; how it was run: as §1

Structure (SMILES)	IC50 [1]	MNTC at 48 h ([2]; read-out: MNTD70)	MNTC at 48 h ([2]; read-out: MNTD90)	CC50 at 48 h [3]	inhibition at 50 µM [4]	viability at 48 h, 2.34 µM [5]	IC50 (rhinovirus B14)	IC50 (rhinovirus A1B)	inhibition (INH) [1]	Ratio CC50/IC50 [6]	IC50 [7]	inhibition (RAW264.7 [8])	Activity (RAW264.7 [9])	IC50 [10]	IC50 [11]	inhibition (RAW264.7 [12])	inhibition at 10 µM [13]
O=c1cc(/C=C/c2ccccc2)oc2cccc(OCc3ccccc3)c12	> 50 µM	> 150 µM	75 µM	> 150 µM	39.4%	–	–	–	–	–	–	–	–	–	–	–	–
O=c1cc(/C=C/c2ccc(O)cc2)oc2ccccc12	> 50 µM	> 150 µM	< 2.34 µM	> 150 µM	21.1%	86%	6.41 µM	9.29 µM	–	–	–	–	–	–	–	–	–
COc1ccc(/C=C/c2cc(=O)c3ccccc3o2)cc1	–	> 100 µM	50 µM	–	–	–	–	–	–	–	–	–	–	–	–	–	–
O=c1ccoc2ccccc12 [CHROMONE]	> 50 µM	> 150 µM	37.5 µM	> 150 µM	–	–	–	–	29.9%	–	–	–	–	–	–	–	–
O=c1cc(/C=C/c2ccccc2)oc2ccccc12	17.7 µM	> 150 µM	75 µM	> 150 µM	–	–	> 25 µM	6.19 µM	–	>8.5	–	–	–	–	–	–	–
C/C(=C\c1ccccc1)c1cc(=O)c2ccccc2o1	18 µM	> 150 µM	> 150 µM	> 150 µM	–	–	–	–	–	>8.3	–	–	–	–	–	–	–
COc1c(/C=C/c2ccccc2)oc2ccccc2c1=O	37.9 µM	75 µM	37.5 µM	> 150 µM	–	–	1.6 µM	1.1 µM	–	>4	–	–	–	–	–	–	–
O=c1cc(/C=C/c2ccc(Cl)cc2)oc2ccccc12	–	> 150 µM	75 µM	–	–	–	–	–	–	–	–	–	–	–	–	–	–
O=c1cc(/C=C/c2ccccc2)oc2cccc(O)c12	7 µM	> 150 µM	4.69 µM	> 150 µM	–	–	–	–	–	>21.6	39 µM	Dose-dependent effect	Non-toxic	6.9 µM	8.2 µM	Dose-dependent effect	–
C/C(=C\c1ccccc1)c1oc2ccccc2c(=O)c1O	> 10 µM	18.8 µM	< 2.34 µM	46.7 µM	–	81%	–	–	–	–	–	–	–	–	–	–	40.8%
Cc1ccc(/C=C/c2cc(=O)c3ccccc3o2)cc1	23.7 µM	> 150 µM	> 150 µM	> 150 µM	–	–	> 6.25 µM	> 6.25 µM	–	>6.3	–	–	–	–	–	–	–
O=c1c(O)c(/C=C/c2ccccc2)oc2ccccc12	> 10 µM	18.8 µM	2.34 µM	52.1 µM	–	–	9.76 µM	5.13 µM	–	–	–	–	–	–	–	–	6.8%
